The full list was thinned out, with hits kept by preference.
CHOP UPR activ: apoptotic UPR (CHOP) activation. activation, % at 10 µM. CHO-CHOP luciferase reporter, luminescence; percent of tunicamycin response over DMSO baseline. AID 449763. 0.34% of 330,000 active;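 active = at 10 µM dose, activation of 40% or more, normalized to positive control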;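 also: 100% = tunicamycin at 10 µg/mL and 0% = DMSO alone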
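Assay system: CHO cells with stable CHOP pathway luciferase reporter; Buffer or medium: F12 plus 10% serum; Times: 16-18 h cell attachment, then 6 h compound exposure, 37 °C; Signal: luciferase luminescence; Read-out basis: percent activation relative to tunicamycin control; Control set: tunicamycin high control, DMSO low control.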
UPR XBP1 act: activators of adaptive arm of unfolded protein response (XBP1); activation, % at 20 µM; 0.33% of 330,000 active; CHO-XBP1 luciferase reporter, IRE1-XBP1 UPR activation, luminescence; percent of tunicamycin response, DMSO as zero;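 active = versus positive control, 20 µM dose yields 30% or more activation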;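 also: 100% = tunicamycin at 10 µg/mL and 0% = DMSO only wells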
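Material: CHO-XBP1 cells stably carrying IRE1-XBP1-driven luciferase reporter / Amount: 1000 cells per well / Compound: 20 µM, 1% DMSO / Times: 6 h treatment, 37 °C / Detection: luciferase luminescence / Measure: % activation of reporter signal versus tunicamycin and DMSO controls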
CHOP inhibitor: CHOP inhibition in unfolded protein response | inhibition, % at 10 µM | 3.8% of 220,000 active | CHO-K1 CHOP-promoter luciferase, tunicamycin-induced, 15-18 h;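 active = compounds that reduced the stress-induced luciferase reporter signal by more than about 70% of percent inhibition, limit read from the data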;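 also: 0% = tunicamycin plus vehicle and 100% = wells without tunicamycin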
Jurkat NFkB inh: inhibitors of the PMA/ionomycin-induced NF-kB reporter in Jurkat cells; PMA/ionomycin-induced NF-kB luciferase reporter, luminescence; inhibition, % at 4 µM; 0.53% of 330,000 active; AID 435003; in the data active = inhibition above about 50%
697 NFkB inh: inhibitors of the PMA/ionomycin-induced NF-kB reporter in 697 B cells; 697 B-cell NF-kB luciferase reporter, 16 h; inhibition, % at 4 µM; 0.33% of 330,000 active; in the data active = inhibition above about 35%
CHOP inh conf: confirmation of CHOP induction inhibitors. shares compounds with CHOP inhibitor. CHO-CHOP promoter luciferase reporter, tunicamycin-induced, luminescence. inhibition, % at 10 µM. 45% of 2,100 active. AID 504437;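 active = mean of three repeat readings of reporter signal inhibition above a set limit, cut at about 70% in these data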;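 also: 0% = tunicamycin plus vehicle and 100% = wells lacking tunicamycin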
Jurkat NFkB conf: inhibitors of the PMA/ionomycin-induced NF-kB reporter in Jurkat cells, retest; shares compounds with Jurkat NFkB inh; Jurkat NF-kB luciferase, 16 h; inhibition, % at 4 µM; 27% of 2,700 active;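 active = inhibition reaching about 45% at 4 µM in either replicate, limit read from the data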;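 also: plate controls were PMA/ionomycin stimulated DMSO wells for no effect and unstimulated DMSO wells for full effect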
697 NFkB conf: inhibitors of the PMA/ionomycin-induced NF-kB reporter in 697 B cells, retest. shares compounds with 697 NFkB inh. 697 B-cell NF-kB luciferase, 16 h. inhibition, % at 4 µM. 35% of 2,000 active. AID 449746; in the data active = inhibition mostly above about 28%, no sharp cut-off; inactive = mostly below about 22%
UPR CHOP confirm: apoptotic UPR (CHOP) activation, confirmed; shares compounds with CHOP UPR activ; CHO-CHOP cells, CHOP-luciferase reporter luminescence; percent of tunicamycin response, DMSO as zero; activation, % at 10 µM; 64% of 1,000 active; in the data active = activation above about 33%;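 also: 0% = DMSO wells and 100% = tunicamycin 10 µg/mL wells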
* = called active by the depositor.

Results for Cc1[nH]c2ccc(OC(F)(F)F)cc2c1CCNCc1cccc([N+](=O)[O-])c1 ?
CHOP UPR activ: 0; UPR XBP1 act: 0; Jurkat NFkB inh: 20; 697 NFkB inh: -8

What do the screens show for `COc1cc2c(cc1OC)-c1c3c(cc4c1[C@@H](C2)N(C)CC4)OCO3`?
CHOP UPR activ: -2; UPR XBP1 act: -2; CHOP inhibitor: 23; Jurkat NFkB inh: 60*; 697 NFkB inh: -139; Jurkat NFkB conf: 31

Results for CC(=O)OC[C@]12CCC(C)=C[C@H]1O[C@@H]1[C@H](O)[C@@H](OC(C)=O)[C@@]2(C)[C@]12CO2 ?
CHOP UPR activ: -6; UPR XBP1 act: -6; CHOP inhibitor: 104*; Jurkat NFkB inh: 97*; 697 NFkB inh: 98*; CHOP inh conf: 123*; Jurkat NFkB conf: 99*; 697 NFkB conf: 94*

What do the screens show for `CCOc1cccc(CNCCc2c(C)[nH]c3ccc(OC(F)(F)F)cc23)c1O`?
CHOP UPR activ: 25; UPR XBP1 act: 11; Jurkat NFkB inh: 66*; 697 NFkB inh: -25; Jurkat NFkB conf: 25

What do the screens show for `C=C1C(=O)O[C@@H]2C[C@@H](C)[C@@H]3C=CC(=O)[C@@]3(C)[C@@H](O)[C@H]12`?
CHOP UPR activ: -9; UPR XBP1 act: -12; CHOP inhibitor: 107*; Jurkat NFkB inh: 99*; 697 NFkB inh: 102*; CHOP inh conf: 119*; Jurkat NFkB conf: 95*; 697 NFkB conf: 105*

How did CCOc1ccc(NC(=O)CCNC(=O)N2C[C@H]3C[C@@H](C2)c2cccc(=O)n2C3)cc1 do in these assays?
CHOP UPR activ: -2; UPR XBP1 act: -3; Jurkat NFkB inh: -7; 697 NFkB inh: -5

Results for CN(C)c1ccc(C(=O)N/N=C/C23CC[C@@H](O)CC2(O)CC[C@@H]2[C@@H]3CCC3(C)C(C4=CC(=O)OC4)CCC23O)cc1 (some centres not stated) ?
CHOP UPR activ: -1; UPR XBP1 act: -2; CHOP inhibitor: -9; Jurkat NFkB inh: -11; 697 NFkB inh: inactive; 697 NFkB conf: -314

What do the screens show for `C=C(C=O)CC1CC(O)[C@]2(C)OC3CC4OC5C[C@]6(C)O[C@]7(C)CCC8OC9C[C@]%10(C)OC%11C(C)=CC(=O)OC%11CC%10OC9C[C@@H](C)C8OC7CC6O[C@]5(C)CC5OC5C4OC3CC2O1` (some centres not stated)?
CHOP UPR activ: -9; UPR XBP1 act: -8; CHOP inhibitor: 105*; Jurkat NFkB inh: 96*; 697 NFkB inh: -390; CHOP inh conf: 127*; Jurkat NFkB conf: 96*; 697 NFkB conf: 38*

How did CC1=CC2/C=C(\C)CCC(O)C(O)/C=C/C(=O)C23C(=O)NC(CC(C)C)C3C1C (configuration not stated) do in these assays?
CHOP UPR activ: -10; UPR XBP1 act: -9; CHOP inhibitor: 105*; Jurkat NFkB inh: 79*; 697 NFkB inh: 38*; CHOP inh conf: 125*; Jurkat NFkB conf: 19; 697 NFkB conf: -3

How did CC(NS(C)(=O)=O)c1nnc2n1-c1ccc(Br)cc1C(c1ccccc1Cl)=NC2 (configuration not stated) do in these assays?
CHOP UPR activ: 0; UPR XBP1 act: 2; Jurkat NFkB inh: -7; 697 NFkB inh: 30
